SENP7 inh – SENP7 protease inhibition. Q9BQF6. recombinant SENP7, Z-RLRGG-aminoluciferin luminescence, 40 min. inhibition, % at 5 µM. 330,000 compounds, 1.5% hits. AID 434973;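 active means inhibition above about 50% at the single test dose, limit read from the data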
Target sequence (Q9BQF6 706-1050 limits assumed): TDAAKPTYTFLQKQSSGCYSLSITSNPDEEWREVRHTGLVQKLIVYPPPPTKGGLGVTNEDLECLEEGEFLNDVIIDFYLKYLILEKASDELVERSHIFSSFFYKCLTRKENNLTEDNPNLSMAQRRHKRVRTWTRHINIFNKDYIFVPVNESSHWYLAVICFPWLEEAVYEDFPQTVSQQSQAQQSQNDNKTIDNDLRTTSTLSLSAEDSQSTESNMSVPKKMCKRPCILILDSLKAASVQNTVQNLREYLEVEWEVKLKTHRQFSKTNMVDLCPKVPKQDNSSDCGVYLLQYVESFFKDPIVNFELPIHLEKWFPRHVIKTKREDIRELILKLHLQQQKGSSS
SENP6 inh – inhibitors of human SENP6 protease; Recombinant SENP6 catalytic domain, aminoluciferin luminescence; inhibition, % at 10 µM; 330,000 compounds, 1.8% hits; AID 2599;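 active means inhibition above about 50% at the single tested dose, limit read from the data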
SENP8 block-1 – blocks the human protease SENP8; purified SENP8, Z-RLRGG-aminoluciferin cleavage, luminescence; inhibition, % at 10 µM; 330,000 compounds, 1.2% hits; AID 2540; in the data active means inhibition above about 50%
SENP8 block-2 – SENP8 (human) protease inhibition. Q96LD8. recombinant SENP8, Nedd8 substrate fluorescence. inhibition, % at 20 µM. 360,000 compounds, 0.64% hits; in the data active means inhibition mostly above about 40%, no sharp cut-off; inactive means mostly below about 27%
SENP1 inh – SENP1 (human) catalytic domain inhibition; Q9P0U3; recombinant SENP1 catalytic domain, CyPet-SUMO1-YPet FRET cleavage; inhibition, % at 10 µM; 360,000 compounds, 0.21% hits; AID 624204;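 active means inhibition at least 30% at 10 µM, raw YFP signal under a set limit, fluorescence ratio 0.5 to 1.5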
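material = recombinant human SENP1 catalytic domain, His6-tagged | quantity = 20 pM enzyme | reagent = 25 nM SUMO1 FRET substrate | compound dosing = 10 µM single point, 0.5% DMSO | timing = 50 min enzyme reaction, room temperature, light-protected | detection = FRET, CFP and YFP emission | control set = no-enzyme low, enzyme-DMSO high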
SENP1 conf – SENP1 (human) inhibition, single concentration confirmation; shares compounds with SENP1 inh; recombinant SENP1, CyPet-SUMO1-YPet FRET cleavage; inhibition, % at 10 µM; 520 compounds, 34% hits; in the data active means inhibition mostly above about 35%, no sharp cut-off; inactive means mostly below about 32%
SENP1 kinetic – SENP1 (human) inhibition, kinetic confirmation; shares compounds with SENP1 inh; 520 compounds, 26% hits; AID 651690; inhibition, % at 10 µM; recombinant SENP1, CyPet-SUMO1-YPet FRET kinetic cleavage; in the data active means inhibition mostly above about 32%, no sharp cut-off; inactive means mostly below about 29%
Of the large screens only hits and unclear results are named; the others gave an inactive call (follow-up assays come after a bar, where shown). An excerpt weighted towards active compounds, which were near 2.5% of everything screened.

CCOc1ccc(NC(=O)CSc2nccn(-c3ccc4c(c3)OCCO4)c2=O)cc1	none
O=c1[nH]c2cc3ccccc3cc2nc1-c1nnnn1C1CCCC1	SENP1 inh 69.9 (no result: SENP7 inh, SENP6 inh, SENP8 block-1) | SENP1 conf 125.1 | SENP1 kinetic 77.9
Cc1c(/C=N/NC(=O)CNc2ccccc2)c2ccccn2c1C(=O)c1ccc(Cl)cc1	SENP1 inh 31 | SENP1 conf inactive | SENP1 kinetic inactive
COc1ccc2oc(=N)c(C(=O)Nc3cccc(C)c3C)cc2c1	none
O=c1nc(N/N=C/c2c[nH]c3ccccc23)cn[nH]1	none
COc1ccc(C(C(=O)NC2CCCC2)N(Cc2cccnc2)C(=O)Cc2cccs2)c(OC)c1 (centres undefined)	none
N#CC1=C(N)Oc2cc(Nc3ccccc3)ccc2C1c1ccncc1 (centres undefined)	SENP1 inh 77 | SENP1 conf 31 | SENP1 kinetic inactive
CSc1ccccc1NC(=O)Nc1ccccc1Cl	none
O=C(/C=C/NCc1cccnc1)c1ccc(-c2ccccc2)cc1	none
O=C(Nc1ccc(N2CCOCC2)cc1)c1csc([C@@H]2O[C@H](CO)[C@H](O)[C@H](O)[C@H]2O)n1	none (no result: SENP7 inh, SENP6 inh, SENP8 block-1)
Cc1c(C#N)c(O)[nH]c(=O)c1N=Nc1ccc(Br)cc1C(=O)O	SENP8 block-2 45.5, SENP1 inh 38.5 (no result: SENP7 inh, SENP6 inh, SENP8 block-1) | SENP1 conf 57.3 | SENP1 kinetic 33.9
CCC(C(=O)NCCc1ccc(OC)cc1OC)n1nc(C)n2c(cc3occc32)c1=O (centres undefined)	none
COc1cccc(-n2sc3c(c2=S)-c2cc(OC)ccc2NC3(C)C)c1	none
Cc1ccccc1NC(=O)c1cccc(C(=O)Nc2ccccc2C)n1	SENP1 inh 38 | SENP1 conf inactive | SENP1 kinetic inactive
C=CCn1c[n+](CC(=O)c2ccc(Br)s2)c2ccccc21	none
CCN(CC)c1ccc2cc(-c3nc4ccccc4n3C)c(=O)oc2c1	none (no result: SENP7 inh, SENP6 inh, SENP8 block-1)
CNc1ccc(/C=C(\C#N)c2ccccn2)cc1[N+](=O)[O-]	SENP1 inh 46 | SENP1 conf inactive | SENP1 kinetic inactive
Nc1sc2c([n+]1CCCS(=O)(=O)[O-])CCCC2	none
Cc1ccc(/C=N/Nc2ccccn2)s1	none
CC(=O)Oc1ccc(N2C(=O)C3C(C2=O)C(C(=O)c2ccc(Cl)cc2)N2CCCC32)cc1 (centres undefined)	SENP1 inh 61 | SENP1 conf 86 | SENP1 kinetic 45
CC(=O)Nc1cc(-c2ccc(N3CCN(C)CC3)cc2)cn2c(-c3ccc(F)c(Cl)c3)cnc12	SENP1 inh 42 (no result: SENP7 inh, SENP6 inh, SENP8 block-1) | SENP1 conf inactive | SENP1 kinetic inactive
CC(=O)N1CCN(S(=O)(=O)c2cccc(C(=O)NCCC3=CCCCC3)c2)CC1	none
O=c1[nH]c2cc3ccccc3cc2nc1-c1nnnn1Cc1ccccc1	SENP1 inh 41.0 (no result: SENP7 inh, SENP6 inh, SENP8 block-1) | SENP1 conf 80.3 | SENP1 kinetic 50.0
Cc1ccc(NC(=S)N/N=C/c2c(Cl)cccc2Cl)c(C)c1	none
CC(C)C(=O)Nc1nnc(COc2ccc(Cl)cc2)s1	SENP1 inh 46 | SENP1 conf inactive | SENP1 kinetic inactive
Cc1ccc2cc3c(N)c(C(=O)N4CCOCC4)sc3nc2c1	SENP1 inh 47 | SENP1 conf 40 | SENP1 kinetic inactive
O=C(Cc1n[nH]c(=O)[nH]c1=O)N/N=C/c1c(O)ccc2ccccc12	SENP1 inh 38.6 | SENP1 conf inactive | SENP1 kinetic inactive
O=C(c1ccc(S(=O)(=O)N2CCc3ccccc3C2)cc1)N1CCCCC1	none
Cc1nc(C)c(C(=O)OCC(=O)Nc2ccccc2SCC#N)s1	SENP1 inh 45 | SENP1 conf inactive | SENP1 kinetic inactive
COc1ccc([C@H]2CC(=O)C=C(c3cccc(Cl)c3O)C2)cc1OC	SENP1 inh 33.2 | SENP1 conf 74.0 | SENP1 kinetic 61.7
Cc1ccc(Nc2ccc(C(F)(F)F)cc2[N+](=O)[O-])cc1	none
Cc1ccccc1CNC(=O)C(=O)NCC1OCCCN1S(=O)(=O)c1cccs1 (centres undefined)	none
O=C(c1ccc([N+](=O)[O-])s1)N1CCCc2ccccc21	none
